Calls of active or inactive are those of the source. No cut-off for these calls is given here.
How the values were obtained:
[1] = test system: A-431; test: Antiproliferative activity against human A431 cells after 72 hrs by MTT assay; assay type: functional, cell-based; details: A-431, 72 h
Summary of the method: (§1)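 HeLa, MCF-7 and A431 cells were kept in minimal essential medium with 10% fetal bovine serum, 1% non-essential amino acids and antibiotic-antimycotic, at 37 °C in humidified 5% CO₂. Cells were seeded at 5000 cells/well, left overnight, then given compound-containing medium. Read-out was MTT colorimetric, with cisplatin as positive control. IC₅₀ came from fitted sigmoidal dose–response curves.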

[2] = test system: HeLa; test: Antiproliferative activity against human HeLa cells after 72 hrs by MTT assay; assay type: functional, cell-based; summary of the method: as §1
[3] = test system: MCF7; test: Antiproliferative activity against human MCF7 cells after 72 hrs by MTT assay; assay type: functional, cell-based; details: MCF7, 72 h; summary of the method: as §1
[4] = test system: HeLa; test: Cell cycle arrest in human HeLa cells at 3 to 10 uM after 48 hrs by flow cytometry analysis; assay type: functional, cell-based
Summary of the method: (§2)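 HeLa cells were treated at […] for 24 or 48 h. Then 200,000 cells per condition were trypsinized, PBS-washed, fixed in cold 70% ethanol for 30 min on ice, washed twice and PI-stained for DNA. 20,000 events were recorded and subG1, G1, S and G2/M percentages computed, with subG1 taken as apoptotic. Values are means of three determinations, tested against control.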

[5] = test system: HeLa; test: Induction of apoptosis in human HeLa cells assessed as nuclear condensation after 24 hrs by Hoechst 33258 staining based fluorescence microscopy; assay type: functional, cell-based
Summary of the method: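 Near-confluent HeLa cells were seeded at 5000 cells/well and exposed for 24 h to vehicle or compound at […]. Hoechst 33258 and PI were added at final 5 and 2 µg/mL, then incubated 1 h at 37 °C.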

[6] = test system: HeLa; test: Cell cycle arrest in human HeLa cells assessed as accumulation at Sub-G1 phase at 3 to 10 uM after 24 hrs by flow cytometry analysis; assay type: functional, cell-based; summary of the method: as §2
[7] = test system: HeLa; test: Cell cycle arrest in human HeLa cells assessed as accumulation at G2/M phase after 24 hrs by flow cytometry; assay type: functional, cell-based; summary of the method: as §2
[8] = test system: HeLa; test: Cellular uptake in human HeLa cells after 24 hrs by fluorescence microscopy; assay type: ADME, cell-based
[9] = test system: HeLa; test: Cell cycle arrest in human HeLa cells assessed as accumulation at G2/M phase at 3 to 10 uM after 24 hrs by flow cytometry; assay type: functional, cell-based; summary of the method: as §2
[10] = test system: HeLa; test: Cell cycle arrest in human HeLa cells assessed as accumulation at S phase at 3 to 10 uM after 24 hrs by flow cytometry analysis; assay type: functional, cell-based; summary of the method: as §2

Compound | IC50 [1] [µM] | IC50 [2] [µM] | IC50 [3] [µM] | Activity [4] | Activity [5] | Activity [6] | Activity [7] | Drug uptake [8] | Activity [9] | Activity [10]
CCCc1ccc(-c2cn([C@@H]3CC(=O)[C@@]4(C)CC[C@H]5[C@@H](CC[C@H]6C[C@@H](OC(C)=O)CC[C@@]65C)[C@H]34)nn2)cc1 | > 30 | 15 | 8.4 | – | – | – | – | – | – | –
COc1ccc2c(c1)CC[C@H]1[C@@H]3[C@H](n4cc(-c5ccccc5)nn4)CC(=O)[C@@]3(C)CC[C@H]21 | 4.77 | 14.9 | 11.3 | – | – | – | – | – | – | –
CC(=O)O[C@H]1CC[C@@]2(C)[C@@H](CC[C@H]3[C@@H]4[C@H](n5cc(-c6ccccc6)nn5)CC(=O)[C@@]4(C)CC[C@@H]32)C1 | 9.69 | 9.16 | 1.69 | Active | Dose-dependent effect | Active | Dose-dependent effect | Dose-dependent effect | – | –
CC(=O)O[C@H]1CC[C@@]2(C)[C@@H](CC[C@H]3[C@@H]4[C@H](n5cc(-c6ccc(F)cc6)nn5)CC(=O)[C@@]4(C)CC[C@@H]32)C1 | 16 | 11 | 3.39 | – | – | – | – | – | – | –
CC(=O)O[C@H]1CC[C@@]2(C)[C@@H](CC[C@H]3[C@@H]4[C@H](n5cc(-c6ccc(C)cc6)nn5)CC(=O)[C@@]4(C)CC[C@@H]32)C1 | 10.7 | 10.3 | 2.68 | – | Dose-dependent effect | – | Dose-dependent effect | Dose-dependent effect | – | –
CC(=O)O[C@H]1CC[C@@]2(C)[C@@H](CC[C@H]3[C@@H]4[C@H](n5cc(-c6ccc(C)cc6)nn5)C[C@H](O)[C@@]4(C)CC[C@@H]32)C1 | 22.4 | 9.4 | 10.3 | Active | Dose-dependent effect | Active | Dose-dependent effect | Dose-dependent effect | – | –
COc1ccc2c(c1)CC[C@H]1[C@@H]3[C@H](n4cc(-c5ccccc5)nn4)C[C@H](O)[C@@]3(C)CC[C@H]21 | 1.7 | > 30 | > 30 | – | – | – | – | – | – | –
CC(=O)O[C@H]1CC[C@@]2(C)[C@@H](CC[C@H]3[C@@H]4[C@H](n5cc(-c6ccccc6)nn5)C[C@H](O)[C@@]4(C)CC[C@@H]32)C1 | 20.7 | 7.7 | 19.2 | Active | Dose-dependent effect | Active | Dose-dependent effect | Dose-dependent effect | – | –
CC(=O)O[C@H]1CC[C@@]2(C)[C@@H](CC[C@H]3[C@@H]4[C@H](n5cc(-c6ccc(F)cc6)nn5)C[C@H](O)[C@@]4(C)CC[C@@H]32)C1 | > 30 | > 30 | > 30 | – | – | – | – | – | – | –
CCCc1ccc(-c2cn([C@@H]3C[C@H](O)[C@@]4(C)CC[C@H]5[C@@H](CC[C@H]6C[C@@H](OC(C)=O)CC[C@@]65C)[C@H]34)nn2)cc1 | > 30 | 6.52 | > 30 | Active | Dose-dependent effect | Active | – | Dose-dependent effect | inactive | Active
